The subject of series [1] is RAW264.7. Description: Antiosteoporotic activity in mouse RAW264.7 cells assessed as inhibition of RANKL-induced osteoclast formation after 5 days by TRAP assay relative to untreated control. The series is classed as functional, cell-based. The gist of the method:
(§1)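 RAW 264.7 pre-osteoclast cells induced to form osteoclasts with RANKL. Compounds tested at concentrations up to 10 µM. TRAP activity is expressed as percent of the untreated control, as mean ± SD with n = 3. The untreated control (C) and the RANKL-treated control (TC) are both included.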

Series [2] concerns RAW264.7. The experiment in a line: Antiosteoporotic activity in mouse RAW264.7 cells assessed as inhibition of RANKL-induced osteoclast formation at 10 uM after 5 days by TRAP assay relative to untreated control. The series is classed as functional. Set-up: scale not given: the % may be the effect or the level left. The method, boiled down:
as §1

Series [3] in a line: Antioxidant activity assessed as AAPH-induced peroxyl radical scavenging activity by oxygen radical absorbance assay. The series is classed as physicochemical. The method, boiled down: (§2)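 Peroxyl radical scavenging measured by ORAC, a hydrogen atom transfer assay. Compounds tested at 1-10 µM. Values expressed as µM Trolox equivalents (TE).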
A short description of series [4]: Antioxidant activity assessed as AAPH-induced peroxyl radical scavenging activity at 10 uM by oxygen radical absorbance assay relative to trolox. The format is physicochemical. The gist of the method:
as §2

Series [5] is described as follows: Antioxidant activity assessed as reduction of Cu2+ to Cu+ at 10 uM by reduction assay relative to trolox. The series is classed as physicochemical. The method, boiled down: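 Single electron transfer reducing-capacity assay measuring reduction of Cu2+ ions. Compounds tested at up to 10.0 µM. Values expressed as µM Trolox equivalents, as mean ± SD of three measurements.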

With `COc1cc([C@H]2OC[C@H]3[C@@H]2CO[C@@H]3c2cc(OC)c(O[C@@H]3O[C@H](CO)[C@@H](O)[C@H](O)[C@H]3O)c(OC)c2)cc(OC)c1O[C@@H]1O[C@H](CO)[C@@H](O)[C@H](O)[C@H]1O` [LIRIODENDRIN], the results for the Activity result in series [1], in series [2] and in series [3] were “Dose-dependent effect”, 106.05% and “Dose-dependent effect”, respectively.

As for `O=c1c(-c2ccc(O[C@@H]3O[C@H](CO)[C@@H](O)[C@H](O)[C@H]3O)cc2)coc2cc(O)ccc12`, the Activity entry in series [1] is “Dose-dependent effect”; in series [2], 104.77%; in series [3], “Dose-dependent effect”. For the same compound, the Ratio in series [4] was greater than 20.

For the compound `O=C(c1ccc(O)cc1O[C@@H]1O[C@H](CO)[C@@H](O)[C@H](O)[C@H]1O)[C@H](O)Cc1ccc(O)cc1`, the Activity entry in series [3] was “Dose-dependent effect”.

As for `O=c1c(-c2ccc(O)cc2)coc2cc(O[C@@H]3O[C@H](CO)[C@@H](O)[C@H](O)[C@H]3O)ccc12` [DAIDZIN], in series [3], the Activity entry is “Dose-dependent effect”. Also, the Ratio in series [4] was greater than 20.

With `CC(C)=CCc1c(O)ccc(C(=O)/C=C/c2ccc(O)cc2)c1O` [ISOBAVACHALCONE], the Activity entry in series [3] is “Dose-dependent effect”. Also, the Ratio in series [4] is listed as greater than 20.

Turning to `CC1=CC(=O)CC(C)(C)[C@H]1CC[C@@H](C)O[C@@H]1O[C@H](CO)[C@@H](O)[C@H](O)[C@H]1O`, the Activity entry in series [3] is reported as “Dose-dependent effect”.

Take `COc1cc([C@H]2OC[C@H]3[C@@H]2CO[C@@H]3c2cc(OC)c(OC)c(OC)c2)cc(OC)c1O`: the Activity entry in series [3] is “Dose-dependent effect”. Further, the Ratio in series [5] is recorded as 23.44.

Consider `COc1cc(O)c2c(=O)c(-c3ccc(O[C@@H]4O[C@H](CO)[C@@H](O)[C@H](O)[C@H]4O)cc3)coc2c1`, for which the Activity entry in series [3] was “Dose-dependent effect”.

`O=c1c(-c2ccc(O)cc2)coc2cc(O[C@@H]3O[C@H](CO)[C@@H](O)[C@H](O)[C@H]3O)cc(O)c12` [GENISTIN]: in series [3], the Activity entry is given as “Dose-dependent effect”. Besides, the Ratio in series [4] is 26.55.

On to `COc1cc([C@H]2OC[C@H]3[C@@H]2CO[C@@H]3c2ccc(O[C@@H]3O[C@H](CO)[C@@H](O)[C@H](O)[C@H]3O)c(OC)c2)ccc1O`, for which the Activity result in series [3] is on record as “Dose-dependent effect”.

With `COc1cc(/C=C/CO)ccc1O[C@@H]1O[C@H](CO)[C@@H](O)[C@H](O)[C@H]1O` [CONIFERIN], the Activity result in series [3] is listed as “Dose-dependent effect”.

In the case of `COC(=O)/C=C\c1ccc(O)c(CC=C(C)C)c1`, the Activity entry in series [1] was “Dose-dependent effect”; in series [2], 85.05%; in series [3], “Dose-dependent effect”.

With `O=c1oc2cc(O)ccc2c2oc3cc(O)ccc3c12` [COUMESTROL], in series [3], the Activity result was “Dose-dependent effect”.

Consider `C=CCc1ccc(O[C@@H]2O[C@H](CO)[C@@H](O)[C@H](O)[C@H]2O)c(OC)c1` [CITRUSIN C], for which the values for the Activity entry in series [1], in series [2] and in series [3] were “Dose-dependent effect”, 100.93% and “Dose-dependent effect”, respectively.

With `OC[C@H]1O[C@@H](Oc2ccc3c(c2)OC[C@@]2(O)c4ccc(O)cc4O[C@@H]32)[C@H](O)[C@@H](O)[C@@H]1O`, the Activity entry in series [3] is “Dose-dependent effect”. Besides, the Ratio in series [4] is greater than 20.

For the origin of these results see ChEMBL document CHEMBL3352099, “Anti-osteoporotic and antioxidant activities of chemical constituents of the aerial parts of Ducrosia ismaelis” (Bioorg Med Chem Lett, 2014).
